Data set [1] is described as follows: Effect of intravenous IS on the elimination of intravenous PSP in rats. In kind it is in vivo, rat. Conditions: for AUC(0-t) / clearance / MRT: male, Sprague-Dawley, rat, serum, iv, 5 mg/kg, mean ± S.E., n = 6; for AUC(0-t): AUC0-1440, area under concentration-time curve to 1440 min; for clearance: Cl, the clearance; for MRT: the mean residence time. The procedure, abridged:
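Male Sprague–Dawley rats (370–420 g), fasted 12 h, received IV PSP 5.0 mg/kg with or without IV IS 10.0 mg/kg in a crossover design with a 1-week washout. Blood was drawn at 30–1440 min and serum was deproteinized with methanol and basified with NaOH. Absorbance was read at 560 nm (calibration 0.39–12.5 μg/mL). Noncompartmental analysis; paired t-test.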

The conditions of data set [2]: by OATs- and MRPs-mediated transports; cited from earlier work.
Data set [3] is described as follows: Effect of oral indican on the pharmacokinetics of oral MTX in rats. The class given is in vivo, rat. The settings on record: mean ± S.E., n = 5; for MRT: male, Sprague-Dawley, rat, serum, po, the mean residence time. The procedure, abridged:
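Male Sprague–Dawley rats (330–400 g), fasted 12 h, were given oral MTX 5.0 mg/kg alone or with oral indican 20.0 or 40.0 mg/kg in a parallel design. Serum MTX was measured by fluorescence polarization immunoassay (calibrated 0–1.0 μmol/L, LLOQ 0.01 μmol/L). Noncompartmental analysis: Cmax observed, AUC by trapezoidal rule to last point. Groups compared by one-way ANOVA with Scheffe's test.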

The mark [4] stands for this setting: intravenous bolus of PSP 5.0 mg/kg alone.
Setting [5] is: intravenous bolus of PSP 5.0 mg/kg with intravenous bolus of IS 10.0 mg/kg.

Counter-ions that a name gives are not always drawn. Marks after values point to notes of the source that are not given here.

The values below come from PMC9326885 (Journal of Food and Drug Analysis, 2017).

On to `O=S(=O)(O)Oc1c[nH]c2ccccc12` [IS, indoxyl sulfate], for which the “Effect on the elimination of PSP (serum profiles)” value in data set [1] (intravenous IS 10.0 mg/kg with intravenous PSP 5.0 mg/kg) was “inhibited”.

In the case of `CN(Cc1cnc2nc(N)nc(N)c2n1)c1ccc(C(=O)N[C@@H](CCC(=O)O)C(=O)O)cc1` [MTX, Methotrexate], the “Fraction of MTX excreted via urine” value in data set [2] is reported as “More than 80%”. For the same compound, the MRT in data set [3] (5 mg/kg, oral MTX 5.0 mg/kg alone) was 5.26 h; in data set [3] (oral MTX 5.0 mg/kg coadministered with indican 20.0 mg/kg), 17 h; in data set [3] (oral MTX 5.0 mg/kg coadministered with indican 40.0 mg/kg), 16 h. Also, in data set [3] (oral MTX 5.0 mg/kg alone), the “AUC0-2880, area under concentration-time curve to 2880 min” value is listed as 63.6 ± 6.9^a μmole•min/L.

In data set [1] (setting [4]), `O=S1(=O)OC(c2ccc(O)cc2)(c2ccc(O)cc2)c2ccccc21` [PSP, phenolsulfonphthalein] gave an AUC(0-t) of 21300 ng·h/mL, a clearance of 3.1 ± 0.4 mL/min/kg and an MRT of 6.67 h. In addition, in data set [1] (setting [5]), the AUC(0-t) was 64700 ng·h/mL, the clearance turned out to be 1 ± 0.3 mL/min/kg and the MRT was 9.54 h.
